Results on 10 compounds are retold here after ChEMBL document CHEMBL4118036, “α-Glucosidase Inhibitors from Salvia circinata” (J Nat Prod, 2017).

A short description of assay [1]: Inhibition of rat intestinal alpha-glucosidase using p-nitrophenyl-alpha-D-glucopyranoside as substrate pretreated for 10 mins followed by substrate addition measured after 30 mins. Summed up:
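Rat intestinal acetone powder (40 mg/mL in 100 mM PBS, pH 7) as enzyme source. Test agents were dissolved in PBS or MeOH–PBS (1:1), then preincubated with the enzyme for 10 min at 37 °C. p-Nitrophenyl-α-D-glucopyranoside was added (20 mM stock in PBS) and incubated for 30 min at 37 °C. Absorbance read at 405 nm; IC50 derived per earlier reports.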

Assay [2] addresses T1, Alpha-glucosidase (Blautia obeum, UniProt A0A173Z7B1).
T1 sequence (A0A173Z7B1 whole entry): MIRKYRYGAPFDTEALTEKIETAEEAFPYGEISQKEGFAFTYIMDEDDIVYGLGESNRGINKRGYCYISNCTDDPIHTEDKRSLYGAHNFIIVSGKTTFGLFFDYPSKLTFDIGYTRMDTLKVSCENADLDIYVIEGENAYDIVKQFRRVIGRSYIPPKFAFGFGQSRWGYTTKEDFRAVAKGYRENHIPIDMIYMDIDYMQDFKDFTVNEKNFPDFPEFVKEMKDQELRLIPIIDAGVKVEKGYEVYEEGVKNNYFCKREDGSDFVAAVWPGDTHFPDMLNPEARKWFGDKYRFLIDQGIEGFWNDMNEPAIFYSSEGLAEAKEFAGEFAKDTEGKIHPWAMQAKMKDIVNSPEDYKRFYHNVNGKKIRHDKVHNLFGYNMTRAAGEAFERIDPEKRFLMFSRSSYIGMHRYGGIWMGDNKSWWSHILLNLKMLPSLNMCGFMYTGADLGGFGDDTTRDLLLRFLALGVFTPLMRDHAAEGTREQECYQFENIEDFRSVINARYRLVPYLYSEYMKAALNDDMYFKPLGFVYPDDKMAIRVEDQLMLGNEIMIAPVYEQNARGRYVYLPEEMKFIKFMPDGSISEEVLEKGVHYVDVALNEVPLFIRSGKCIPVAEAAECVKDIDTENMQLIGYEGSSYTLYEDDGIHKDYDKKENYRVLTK
Put plainly: Inhibition of recombinant Ruminococcus obeum ATCC 29174 alpha-glucosidase expressed in Escherichia coli BL21(DE3) using p-nitrophenyl-alpha-D-glucopyranoside as substrate pretreated for 10 mins followed by substrate addition measured after 3 hrs. On the set-up: species or system Blautia obeum ATCC 29174. In outline:
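Enzyme from E. coli BL21-DE3/pET12b grown in LB at 37 °C and induced with 0.5 mM IPTG for 8 h. Cells were sonicated in 50 mM bis-TRIS propane pH 8.0 and the lysate clarified. Enzyme (5.2 mg/mL) was preincubated with test agents for 10 min at 37 °C. pNP-α-glucoside was added (20 mM stock) and incubated for 3 h at 37 °C.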

The subject of assay [3] is Mus musculus. Put plainly: Antihyperglycemic activity in ig dosed ICR mouse assessed as reduction in postprandial blood glucose levels pretreated for 30 mins followed by oral sucrose challenge measured at 30 mins interval for 120 mins by OSTT. In kind it is functional, organism-based.
The species entered for assay [4] is Rattus norvegicus. Put plainly: Potency index, ratio of acarbose IC50 to test compound IC50 for rat intestinal alpha-glucosidase.
Assay [5] concerns Mus musculus. Put plainly: Antihyperglycemic activity in ICR mouse assessed as reduction in postprandial blood glucose levels at 5 mg/kg, ig pretreated for 30 mins followed by oral sucrose challenge measured at 30 mins interval for 120 mins by OSTT. In kind it is functional, organism-based.

Activity calls are given as the source filed them. No cut-off for these calls is given here.

What is called IC50 is the concentration at which inhibition is half-maximal. With `CO[C@@H]1C=C(CC[C@]2(C)[C@H](C)CC[C@@]34COC(=O)C3=C[C@@H](O[C@@H]3O[C@H](CO)[C@@H](O)[C@H](O)[C@H]3O)C[C@@H]42)C(=O)O1`, the half-inhibitory concentration (IC50) in assay [1] is above 10000 µM. For the compound `O=c1cc(-c2ccc(O)cc2)oc2cc(O[C@@H]3O[C@H](CO)[C@@H](O)[C@H](O)[C@H]3O)cc(O)c12` [APIGETRIN], the concentration for half-maximal inhibition (IC50) in assay [1] amounted to 200 µM. As to `COc1cc2oc(-c3ccc(O)c(O)c3)cc(=O)c2c(O)c1O`, the concentration for half-maximal inhibition (IC50) in assay [1] stood at 810 µM; in assay [2] it was 60 µM. Moreover, in assay [3], the Activity entry is “Dose-dependent effect”.

On to `C[C@@H]1CC[C@@]23COC(=O)C2=C[C@@H](O[C@@H]2O[C@H](CO)[C@@H](O)[C@H](O)[C@H]2O)C[C@@H]3[C@]1(C)CCc1ccoc1`, for which the IC50 in assay [1] stood at 500 µM; in assay [2], 400 µM. The Activity result in assay [3] was “Dose-dependent effect”.

With `COC1OC(=O)C=C1CC[C@]1(C)[C@H](C)CC[C@@]23COC(=O)C2=C[C@@H](O[C@@H]2O[C@H](CO)[C@@H](O)[C@H](O)[C@H]2O)C[C@@H]31` (stereo partly specified), the half-maximal inhibitory concentration (IC50) in assay [1] was above 10000 µM.

With `COc1cc(-c2cc(=O)c3c(O)c(O)c(OC)cc3o2)ccc1Oc1ccc(-c2cc(=O)c3c(O)c(O)c(OC)cc3o2)cc1OC`, the IC50 in assay [1] was found to be 39 µM. The Ratio IC50 in assay [4] came to 2.5. `C[C@H]1O[C@H](O[C@H]2[C@H](O)[C@@H](O)[C@@H](O[C@H]3[C@H](O)[C@@H](O)C(O)O[C@@H]3CO)O[C@@H]2CO)[C@H](O)[C@@H](O)[C@@H]1N[C@H]1C=C(CO)[C@@H](O)[C@H](O)[C@H]1O` (stereo partly specified) [ACARBOSE]: in assay [1], the IC50 amounted to 100 µM. Besides, the outcome in assay [5] was Active.

As to `CC(=O)CC[C@]1(C)[C@H](C)CC[C@@]23COC(=O)C2=C[C@@H](O[C@@H]2O[C@H](CO)[C@@H](O)[C@H](O)[C@H]2O)C[C@@H]31`, in assay [1], the IC50 is above 10000 µM. On the same count and under the same terms, the value for `C[C@@H]1CC[C@@]23COC(=O)C2=C[C@@H](O[C@@H]2O[C@H](CO)[C@@H](O)[C@H](O)[C@H]2O)C[C@@H]3[C@]1(C)CCC1=CCOC1=O` was above 10000 µM; that for `COc1ccc(-c2cc(=O)c3c(O)c(O)c(OC)cc3o2)cc1OC` was 1800 µM.
